Data on 14 compounds can be found in ChEMBL document CHEMBL4043222, “Pyrrolizines: Design, synthesis, anticancer evaluation and investigation of the potential mechanism of action” (Bioorg Med Chem, 2017).

By IC50 is commonly meant the concentration at which inhibition is half-maximal. By inhibition is commonly meant the change of the read-out against control, counted positive when it falls.

For assay [1], the system named is MCF7. Put plainly: Growth inhibition of human MCF7 cells by MTT assay. The assay is classed as functional, cell-based. A digest of the protocol:
(§1)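 MTT viability. Cells seeded for 24 h, then exposed to compound for 48 h in DMEM/F-12 or DMEM with 5% FBS. Vehicle controls received matching DMSO. MTT added at 0.5 mg/mL for 3 h at 37 °C. Formazan dissolved in DMSO and absorbance read at 570 nm.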

In assay [2] the target is T1, Prostaglandin G/H synthase 1 (Ovis aries, UniProt P05979).
T1 sequence (P05979 whole entry): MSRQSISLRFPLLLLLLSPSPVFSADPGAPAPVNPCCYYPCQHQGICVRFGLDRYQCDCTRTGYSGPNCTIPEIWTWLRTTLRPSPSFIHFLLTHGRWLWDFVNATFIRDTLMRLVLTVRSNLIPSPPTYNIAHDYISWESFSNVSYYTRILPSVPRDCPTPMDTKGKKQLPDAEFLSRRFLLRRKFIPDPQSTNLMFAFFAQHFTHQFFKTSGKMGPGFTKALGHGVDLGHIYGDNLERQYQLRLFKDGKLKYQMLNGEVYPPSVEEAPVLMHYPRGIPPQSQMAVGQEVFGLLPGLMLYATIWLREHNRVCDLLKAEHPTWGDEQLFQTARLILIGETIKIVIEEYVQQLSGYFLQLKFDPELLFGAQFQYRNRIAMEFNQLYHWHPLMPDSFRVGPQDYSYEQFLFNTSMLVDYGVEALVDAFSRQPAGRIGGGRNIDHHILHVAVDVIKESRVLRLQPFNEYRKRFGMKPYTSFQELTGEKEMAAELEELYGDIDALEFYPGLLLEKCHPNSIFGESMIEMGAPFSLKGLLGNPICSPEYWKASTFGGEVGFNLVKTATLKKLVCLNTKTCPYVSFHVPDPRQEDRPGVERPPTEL
Put plainly: Inhibition of ovine COX1 assessed as reduction in PGH2 formation by measuring PGF2alpha by colorimetric assay. In short, it runs like this:
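Colorimetric COX inhibitor screening kit run per the manufacturer, using ovine COX-1. IC50 calculated from three determinations.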

Assay [3] relates to A549. Put plainly: Growth inhibition of human A549 cells by MTT assay. The format is functional, cell-based. A digest of the protocol: as §1
Assay [4] has as its system A549. Put plainly: Induction of apoptosis in human A549 cells assessed as caspe-3/7 activation at 5 to 20 uM incubated for 24 hrs by Caspase-Glo 3/7 luminescence assay. The format is functional, cell-based. A digest of the protocol: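 A549 cells plated at 1 x 10^4 per well and allowed 24 h to settle. Medium removed, then compounds added for 24 h at 5, 10 and 20 μM. Vehicle controls received equivalent DMSO. Caspase-3/7 activity read by Caspase-Glo 3/7 luminescence (RLU). Mean ± S.D. (n = 5), experiment done 3 times. Compared with vehicle by one-way ANOVA with Dunnett's test.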

A further assay deals with Hep 3B2. The assay is described as follows: Growth inhibition of human Hep3B cells by MTT assay. The format is functional, cell-based. In short, it runs like this: as §1
For orientation: Tetrazolium dyes change colour on reduction, which living cells bring about.

Assay [5] concerns the target Glycogen synthase kinase-3 alpha (Homo sapiens) (UniProt P49840). The assay is described as follows: Inhibition of GSK3alpha (unknown origin) at 10 uM using [33P]-ATP after 20 to 40 mins by scintillation counting method.
The target of assay [6] is Ribosomal protein S6 kinase alpha-5 (Homo sapiens) (UniProt O75582). The assay is described as follows: Inhibition of MSK1 (unknown origin) at 10 uM using [33P]-ATP after 20 to 40 mins by scintillation counting method.
In assay [7] the target is Rhodopsin kinase GRK1 (Homo sapiens) (UniProt Q15835). Put plainly: Inhibition of GRK1 (unknown origin) at 10 uM using [33P]-ATP after 20 to 40 mins by scintillation counting method.
For assay [8], the target named is Dual specificity tyrosine-phosphorylation-regulated kinase 3 (Homo sapiens) (UniProt O43781). Put plainly: Inhibition of DYRK3 (unknown origin) at 10 uM using [33P]-ATP after 20 to 40 mins by scintillation counting method.
Assay [9] has as its target Ephrin type-A receptor 1 (Homo sapiens) (UniProt P21709). Put plainly: Inhibition of EPHA1 (unknown origin) at 10 uM using [33P]-ATP after 20 to 40 mins by scintillation counting method.
Assay [10] addresses Serine/threonine-protein kinase Sgk1 (Homo sapiens) (UniProt O00141). The assay is described as follows: Inhibition of SGK1 (unknown origin) at 10 uM using [33P]-ATP after 20 to 40 mins by scintillation counting method.
Assay [11] addresses 3-phosphoinositide-dependent protein kinase 1 (Homo sapiens) (UniProt O15530). Put plainly: Inhibition of PDK1 (unknown origin) at 10 uM using [33P]-ATP after 20 to 40 mins by scintillation counting method.
The target in assay [12] is AMP-activated protein kinase (AMPK) alpha-1/beta-1/gamma-1 (Homo sapiens) (UniProt P54619+Q9Y478+Q13131). Put plainly: Inhibition of AMPK alpha1/beta1/gamma1 (unknown origin) at 10 uM using [33P]-ATP after 20 to 40 mins by scintillation counting method. The format is protein-complex assay.
In assay [13] the target is Activin receptor type-1-like (Homo sapiens) (UniProt P37023). The assay is described as follows: Inhibition of ALK1 (unknown origin) at 10 uM using [33P]-ATP after 20 to 40 mins by scintillation counting method.
The target in assay [14] is cGMP-dependent protein kinase 1 (Homo sapiens) (UniProt Q13976). Put plainly: Inhibition of PRKG1 (unknown origin) at 10 uM using [33P]-ATP after 20 to 40 mins by scintillation counting method.
Assay [15] addresses Mitogen-activated protein kinase kinase kinase 5 (Homo sapiens) (UniProt Q99683). Put plainly: Inhibition of ASK1 (unknown origin) at 10 uM using [33P]-ATP after 20 to 40 mins by scintillation counting method.
Assay [16] addresses Vascular endothelial growth factor receptor 1 (Homo sapiens) (UniProt P17948). Put plainly: Inhibition of FLT1 (unknown origin) at 10 uM using [33P]-ATP after 20 to 40 mins by scintillation counting method.
Assay [17] concerns the target Tyrosine-protein kinase Blk (Homo sapiens) (UniProt P51451). Put plainly: Inhibition of BLK (unknown origin) at 10 uM using [33P]-ATP after 20 to 40 mins by scintillation counting method.
Assay [18] deals with Casein kinase I isoform alpha (Homo sapiens) (UniProt P48729). The assay is described as follows: Inhibition of CK1alpha1 (unknown origin) at 10 uM using [33P]-ATP after 20 to 40 mins by scintillation counting method.
Assay [19] has as its system MCF7. The assay is described as follows: Anticancer activity against human MCF7 cells. The assay is classed as functional, cell-based.
The test system of another assay is PC-3. Put plainly: Anticancer activity against human PC3 cells. The format is functional, cell-based.

The source made the active and inactive calls. The rule behind the calls is not given here.

Chain of Serine/threonine-protein kinase Sgk1 (Homo sapiens) (O00141 whole entry): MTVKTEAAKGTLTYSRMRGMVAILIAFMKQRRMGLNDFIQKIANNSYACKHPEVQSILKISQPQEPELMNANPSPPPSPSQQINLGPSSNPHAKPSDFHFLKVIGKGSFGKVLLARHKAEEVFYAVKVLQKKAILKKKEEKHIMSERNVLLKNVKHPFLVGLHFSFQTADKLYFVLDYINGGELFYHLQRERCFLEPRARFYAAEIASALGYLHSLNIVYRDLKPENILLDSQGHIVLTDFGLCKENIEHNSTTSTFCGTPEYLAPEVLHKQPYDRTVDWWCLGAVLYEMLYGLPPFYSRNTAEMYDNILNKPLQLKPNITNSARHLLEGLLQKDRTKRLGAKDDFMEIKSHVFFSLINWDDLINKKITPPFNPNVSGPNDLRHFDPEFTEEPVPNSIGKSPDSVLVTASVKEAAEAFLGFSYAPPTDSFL
Chain of Mitogen-activated protein kinase kinase kinase 5 (Homo sapiens) (Q99683 whole entry): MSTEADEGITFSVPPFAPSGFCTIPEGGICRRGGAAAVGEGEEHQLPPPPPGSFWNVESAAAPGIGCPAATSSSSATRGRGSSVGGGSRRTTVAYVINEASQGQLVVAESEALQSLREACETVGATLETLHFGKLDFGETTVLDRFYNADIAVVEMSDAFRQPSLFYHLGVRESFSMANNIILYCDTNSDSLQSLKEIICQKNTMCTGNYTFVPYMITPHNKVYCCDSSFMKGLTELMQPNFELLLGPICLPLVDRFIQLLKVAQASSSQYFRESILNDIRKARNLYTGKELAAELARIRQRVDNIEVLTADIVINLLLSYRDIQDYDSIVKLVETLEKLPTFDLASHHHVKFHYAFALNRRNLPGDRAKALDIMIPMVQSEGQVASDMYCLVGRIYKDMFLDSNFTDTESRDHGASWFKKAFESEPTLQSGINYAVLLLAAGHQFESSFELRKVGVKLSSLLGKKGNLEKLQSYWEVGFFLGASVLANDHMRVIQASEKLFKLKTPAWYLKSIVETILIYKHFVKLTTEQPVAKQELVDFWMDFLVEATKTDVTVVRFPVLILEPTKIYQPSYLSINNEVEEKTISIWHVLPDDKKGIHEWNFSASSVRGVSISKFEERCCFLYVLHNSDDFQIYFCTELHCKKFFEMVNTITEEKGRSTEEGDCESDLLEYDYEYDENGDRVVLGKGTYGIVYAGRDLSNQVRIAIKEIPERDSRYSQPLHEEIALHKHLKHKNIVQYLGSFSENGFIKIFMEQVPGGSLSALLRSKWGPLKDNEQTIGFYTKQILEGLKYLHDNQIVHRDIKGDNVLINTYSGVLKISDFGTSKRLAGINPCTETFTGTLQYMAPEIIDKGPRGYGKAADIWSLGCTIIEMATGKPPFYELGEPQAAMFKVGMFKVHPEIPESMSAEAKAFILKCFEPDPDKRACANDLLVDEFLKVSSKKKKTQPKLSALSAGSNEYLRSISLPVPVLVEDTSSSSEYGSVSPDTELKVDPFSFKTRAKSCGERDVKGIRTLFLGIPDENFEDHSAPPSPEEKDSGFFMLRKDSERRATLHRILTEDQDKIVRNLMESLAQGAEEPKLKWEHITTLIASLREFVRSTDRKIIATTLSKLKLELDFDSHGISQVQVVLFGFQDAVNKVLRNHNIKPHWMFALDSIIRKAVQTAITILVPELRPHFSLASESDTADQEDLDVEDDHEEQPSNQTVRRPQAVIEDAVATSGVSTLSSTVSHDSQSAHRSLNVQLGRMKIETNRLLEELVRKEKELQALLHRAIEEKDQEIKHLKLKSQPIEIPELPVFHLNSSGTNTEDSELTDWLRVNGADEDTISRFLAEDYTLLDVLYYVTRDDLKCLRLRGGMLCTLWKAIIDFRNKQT
Chain of 3-phosphoinositide-dependent protein kinase 1 (Homo sapiens) (O15530 whole entry): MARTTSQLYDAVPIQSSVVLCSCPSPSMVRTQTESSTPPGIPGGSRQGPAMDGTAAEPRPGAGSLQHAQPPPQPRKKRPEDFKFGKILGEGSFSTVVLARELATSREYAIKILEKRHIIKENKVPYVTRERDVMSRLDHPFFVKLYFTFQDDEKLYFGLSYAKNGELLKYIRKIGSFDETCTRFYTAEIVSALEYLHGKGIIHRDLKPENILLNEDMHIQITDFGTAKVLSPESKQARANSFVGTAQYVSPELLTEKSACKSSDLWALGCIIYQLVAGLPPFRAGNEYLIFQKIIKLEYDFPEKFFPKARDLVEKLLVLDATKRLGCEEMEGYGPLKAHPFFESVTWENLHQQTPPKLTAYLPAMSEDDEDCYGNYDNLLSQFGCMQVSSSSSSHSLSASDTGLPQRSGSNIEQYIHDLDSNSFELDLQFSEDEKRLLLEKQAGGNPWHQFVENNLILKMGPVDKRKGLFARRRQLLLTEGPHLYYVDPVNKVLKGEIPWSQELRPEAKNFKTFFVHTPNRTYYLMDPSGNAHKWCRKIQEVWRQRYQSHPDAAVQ
Chain of Tyrosine-protein kinase Blk (Homo sapiens) (P51451 2-505 limits assumed): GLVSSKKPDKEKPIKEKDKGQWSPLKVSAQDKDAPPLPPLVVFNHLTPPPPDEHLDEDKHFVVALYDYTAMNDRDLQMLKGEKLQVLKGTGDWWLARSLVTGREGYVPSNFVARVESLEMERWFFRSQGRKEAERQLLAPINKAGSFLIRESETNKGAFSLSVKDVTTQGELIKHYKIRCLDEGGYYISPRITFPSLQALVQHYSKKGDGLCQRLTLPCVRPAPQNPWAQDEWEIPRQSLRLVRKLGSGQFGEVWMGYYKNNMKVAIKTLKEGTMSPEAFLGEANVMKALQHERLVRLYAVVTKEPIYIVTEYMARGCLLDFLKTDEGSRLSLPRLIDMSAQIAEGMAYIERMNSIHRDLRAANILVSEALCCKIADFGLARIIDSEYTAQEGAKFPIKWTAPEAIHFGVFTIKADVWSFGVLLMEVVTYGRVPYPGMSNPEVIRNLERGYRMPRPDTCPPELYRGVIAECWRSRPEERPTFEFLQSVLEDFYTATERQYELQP
Chain of Dual specificity tyrosine-phosphorylation-regulated kinase 3 (Homo sapiens) (O43781 whole entry): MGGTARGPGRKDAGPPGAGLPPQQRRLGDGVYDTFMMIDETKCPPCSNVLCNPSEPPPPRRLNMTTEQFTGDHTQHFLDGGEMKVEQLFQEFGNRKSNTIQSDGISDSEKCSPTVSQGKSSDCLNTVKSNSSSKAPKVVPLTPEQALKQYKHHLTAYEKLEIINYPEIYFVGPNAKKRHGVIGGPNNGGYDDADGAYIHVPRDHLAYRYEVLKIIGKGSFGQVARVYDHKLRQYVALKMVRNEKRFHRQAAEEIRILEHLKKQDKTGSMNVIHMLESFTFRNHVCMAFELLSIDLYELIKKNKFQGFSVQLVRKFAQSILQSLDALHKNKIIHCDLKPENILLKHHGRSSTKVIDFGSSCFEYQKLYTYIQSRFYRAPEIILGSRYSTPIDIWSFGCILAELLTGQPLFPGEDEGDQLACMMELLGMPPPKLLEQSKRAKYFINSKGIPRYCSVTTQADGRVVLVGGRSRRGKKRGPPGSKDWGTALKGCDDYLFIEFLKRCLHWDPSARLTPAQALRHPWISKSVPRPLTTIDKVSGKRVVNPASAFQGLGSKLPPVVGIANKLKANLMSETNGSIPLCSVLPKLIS
Chain of Rhodopsin kinase GRK1 (Homo sapiens) (Q15835 whole entry): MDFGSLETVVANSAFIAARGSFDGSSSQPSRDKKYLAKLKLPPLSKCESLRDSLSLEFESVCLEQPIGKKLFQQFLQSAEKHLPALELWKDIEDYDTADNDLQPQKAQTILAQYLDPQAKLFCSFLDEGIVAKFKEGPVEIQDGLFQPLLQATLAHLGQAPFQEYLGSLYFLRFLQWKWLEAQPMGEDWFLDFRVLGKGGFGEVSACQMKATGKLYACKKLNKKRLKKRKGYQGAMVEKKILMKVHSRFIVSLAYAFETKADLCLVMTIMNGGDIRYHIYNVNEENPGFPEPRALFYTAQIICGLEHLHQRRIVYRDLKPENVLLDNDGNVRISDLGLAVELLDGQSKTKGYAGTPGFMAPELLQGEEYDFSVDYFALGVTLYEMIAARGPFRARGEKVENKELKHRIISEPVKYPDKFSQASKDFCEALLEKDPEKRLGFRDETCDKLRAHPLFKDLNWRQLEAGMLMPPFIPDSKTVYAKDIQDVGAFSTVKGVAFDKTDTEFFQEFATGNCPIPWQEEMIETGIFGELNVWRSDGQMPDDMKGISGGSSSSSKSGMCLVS
Chain of Ephrin type-A receptor 1 (Homo sapiens) (P21709 whole entry): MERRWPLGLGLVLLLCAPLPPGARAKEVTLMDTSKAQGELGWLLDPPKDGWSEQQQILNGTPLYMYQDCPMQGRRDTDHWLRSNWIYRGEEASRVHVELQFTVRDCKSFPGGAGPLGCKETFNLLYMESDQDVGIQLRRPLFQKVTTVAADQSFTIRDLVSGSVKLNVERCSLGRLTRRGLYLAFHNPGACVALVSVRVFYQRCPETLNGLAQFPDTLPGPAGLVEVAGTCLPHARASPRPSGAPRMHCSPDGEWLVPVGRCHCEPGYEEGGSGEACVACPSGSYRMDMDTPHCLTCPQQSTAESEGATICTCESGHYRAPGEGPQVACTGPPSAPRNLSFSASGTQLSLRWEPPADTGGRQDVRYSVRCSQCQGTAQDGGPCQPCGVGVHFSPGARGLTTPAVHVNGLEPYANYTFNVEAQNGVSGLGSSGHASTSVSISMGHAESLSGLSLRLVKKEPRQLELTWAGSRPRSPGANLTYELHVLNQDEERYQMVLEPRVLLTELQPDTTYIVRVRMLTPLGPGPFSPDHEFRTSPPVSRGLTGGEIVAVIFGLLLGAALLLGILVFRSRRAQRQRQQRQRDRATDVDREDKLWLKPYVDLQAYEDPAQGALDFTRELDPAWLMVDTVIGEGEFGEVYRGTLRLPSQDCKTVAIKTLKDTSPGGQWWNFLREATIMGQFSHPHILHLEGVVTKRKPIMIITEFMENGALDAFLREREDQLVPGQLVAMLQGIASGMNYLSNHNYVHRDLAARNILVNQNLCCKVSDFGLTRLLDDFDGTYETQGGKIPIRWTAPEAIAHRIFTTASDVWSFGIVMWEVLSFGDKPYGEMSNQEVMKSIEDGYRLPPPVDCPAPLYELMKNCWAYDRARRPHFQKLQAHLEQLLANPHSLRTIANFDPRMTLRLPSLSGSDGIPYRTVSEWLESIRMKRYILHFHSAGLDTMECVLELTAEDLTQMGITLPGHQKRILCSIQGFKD

For `N#Cc1c(N=Cc2ccc3ccccc3c2)c(C(=O)Nc2ccccc2)n2c1CCC2`, the IC50 in the assay with MCF7 [1] turned out to be 5.77 µM; in assay [2], 7.98 µM; with A549 [3], 7.11 µM; in the assay on Hep 3B2 it was 10.2 µM. Besides, the result with A549 [4] was Active.
With `N#Cc1c(N=Cc2ccc3ccccc3c2)c(C(=O)Nc2ccc(Cl)cc2)n2c1CCC2`, the IC50 with MCF7 [1] stood at 9.82 µM; in [2], 10.6 µM; in the assay with A549 [3], 11.2 µM; in the assay with Hep 3B2, 12.5 µM.
In the same order, the values of `N#Cc1c(N=Cc2ccco2)c(C(=O)Nc2ccc(Cl)cc2)n2c1CCC2` are 15.7 µM, 8.41 µM, 28.4 µM and 27.5 µM.
With `Cc1ccc(NC(=O)c2c(N=Cc3ccco3)c(C#N)c3n2CCC3)cc1`, the IC50 in the assay on MCF7 [1] was 16.1 µM; in [2], 9.23 µM; with A549 [3], 29.4 µM; with Hep 3B2 it was 24.4 µM.
In the case of `N#Cc1c(N=Cc2cccs2)c(C(=O)Nc2ccccc2)n2c1CCC2`, the IC50 is 6.97 µM with MCF7 [1], 4.96 µM in assay [2], 12.5 µM in the assay on A549 [3] and 18.6 µM with Hep 3B2.
In the same order, the values of `N#Cc1c(N=Cc2cccnc2)c(C(=O)Nc2ccccc2)n2c1CCC2` are 11.7 µM, 11.3 µM, 17.5 µM and 25.8 µM.
On to `N#Cc1c(N=Cc2cccnc2)c(C(=O)Nc2ccc(Cl)cc2)n2c1CCC2`, for which the IC50 in the assay with MCF7 [1] was found to be 22.5 µM; in [2], 5.78 µM; with A549 [3], 23 µM; in the assay on Hep 3B2 it was 31.2 µM.
For `Cc1ccc(NC(=O)c2ccc(CN3CCN(C)CC3)cc2)cc1Nc1nccc(-c2cccnc2)n1`, the inhibition in assay [5] is 1%; in [6], -49%; in assay [7] it was -2%; in [8] it was 10%; in assay [9], -22%; in assay [10], -3%. Moreover, the inhibition in assay [11] is -34%; in assay [12], -18%; in assay [13], -14%; in assay [14], -4%; in assay [15], -5%; in [16], 10%. Moreover, the inhibition in [17] came to 3%; in assay [18] it was 0%.
Consider `Cc1ccc(NC(=O)c2c(N=Cc3cccs3)c(C#N)c3n2CCC3)cc1`, for which the IC50 in the assay on MCF7 [1] stood at 5.35 µM; in [2], 10.4 µM; in the assay with A549 [3], 11.4 µM; in the assay on Hep 3B2, 13.8 µM.
As to `N#Cc1c(N=Cc2ccco2)c(C(=O)Nc2ccccc2)n2c1CCC2`, the IC50 in the assay with MCF7 [1] worked out at 8.35 µM; in assay [2], 6.54 µM; in the assay on A549 [3], 9.75 µM; with Hep 3B2 it was 12.8 µM.
In the same order, the values of `Cc1ccc(NC(=O)c2c(N=Cc3cccnc3)c(C#N)c3n2CCC3)cc1` are 18.3 µM, 9.54 µM, 20.5 µM and 34.8 µM.
Take `COc1cccc2c1C(=O)c1c(O)c3c(c(O)c1C2=O)C[C@@](O)(C(=O)CO)C[C@@H]3O[C@H]1C[C@H](N)[C@H](O)[C@H](C)O1` [DOXORUBICIN]: the figures for the IC50 in the assay with MCF7 [1] and in the assay on Hep 3B2 were 2.3 µM and 2.4 µM, respectively.
In the case of `N#Cc1c(N=Cc2cccs2)c(C(=O)Nc2ccc(Cl)cc2)n2c1CCC2`, the IC50 is 4.72 µM in the assay with MCF7 [1], 7.68 µM in [2], 22.8 µM with A549 [3] and 11.6 µM with Hep 3B2.
`N#Cc1c(/N=C/c2ccc([N+](=O)[O-])cc2)c(C(=O)Nc2cc(Cl)cc(Cl)c2)n2c1CCC2`: the half-inhibitory concentration (IC50) in the assay with MCF7 [1] was determined as 7.9 µM; in the assay with MCF7 [19], 7.9 µM; with PC-3, 8.54 µM; with A549 [3], 16.2 µM; in the assay on Hep 3B2, 14 µM.
